≈ marks a conversion by molar mass, not a printed value.
Columns and labels:
Format in all cases: functional
Pseudomonas aeruginosa [1] = experiment: Antimicrobial activity against Pseudomonas aeruginosa by after 18-20 hrs agar dilution method
Pseudomonas aeruginosa [2] = experiment: Antimicrobial activity against Pseudomonas aeruginosa clinical isolate selected in vitro after antipseudomonal treatment of intensive care unit patient by broth microdilution method
Procedure, shortened: (§1)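 MICs by standard CLSI broth microdilution (M100-S18) at 0.12 to 256 μg/ml. The isolates are sequential P. aeruginosa isolates that emerged during antipseudomonal therapy of patients in a Spanish ICU (2002–2003). P. aeruginosa PAO1 and ATCC 27853 were run in parallel for quality control.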

Pseudomonas aeruginosa [3] = experiment: Antimicrobial activity against beta-lactam resistant Pseudomonas aeruginosa PAOD2 harboring oprD spontaneous mutant and deficient in ampD gene by selected in vitro after antipseudomonal treatment of intensive care unit patient by broth microdilution method
Procedure, shortened: (§2)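 Broth microdilution MICs per CLSI M100-S18, over 0.12 to 256 μg/ml. Strains are PAO1 and its mutants. oprD mutants were selected overnight on Mueller-Hinton agar with 4 μg/ml imipenem, passaged antibiotic-free, then confirmed by oprD amplification and sequencing. PAO1 and ATCC 27853 were run alongside as quality controls.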

Pseudomonas aeruginosa [4] = experiment: Antimicrobial activity against beta-lactam resistant Pseudomonas aeruginosa PAO1 deficient in ampD and ampDh3 gene selected in vitro after antipseudomonal treatment of intensive care unit patient by broth microdilution method; procedure, shortened: as §2
Pseudomonas aeruginosa [5] = experiment: Antimicrobial activity against Ceftazidime resistant Pseudomonas aeruginosa clinical isolate selected in vitro after antipseudomonal treatment of intensive care unit patient by broth microdilution method; procedure, shortened: as §1
Pseudomonas aeruginosa [6] = experiment: Antimicrobial activity against cefipime resistant Pseudomonas aeruginosa by microdilution method
Pseudomonas aeruginosa [7] = experiment: Antimicrobial activity against metallo beta-lactamase producing Pseudomonas aeruginosa isolates
Pseudomonas aeruginosa [8] = experiment: Antimicrobial activity against beta-lactam resistant Pseudomonas aeruginosa PAOD2 harboring oprD spontaneous mutant selected in vitro after antipseudomonal treatment of intensive care unit patient by broth microdilution method; procedure, shortened: as §2
Pseudomonas aeruginosa [9] = experiment: Antimicrobial activity against PIP-tazobactam resistant Pseudomonas aeruginosa clinical isolate selected in vitro after antipseudomonal treatment of intensive care unit patient by broth microdilution method; procedure, shortened: as §1
Pseudomonas aeruginosa [10] = experiment: Antimicrobial activity against beta-lactam resistant Pseudomonas aeruginosa PAO1 deficient in ampD gene selected in vitro after antipseudomonal treatment of intensive care unit patient by broth microdilution method; procedure, shortened: as §2
Pseudomonas aeruginosa [11] = experiment: Antimicrobial activity against beta-lactam resistant Pseudomonas aeruginosa PAO1 deficient in ampD, […] gene selected in vitro after antipseudomonal treatment of intensive care unit patient by broth microdilution method; procedure, shortened: as §2
Pseudomonas aeruginosa [12] = experiment: Antimicrobial activity against ciprofloxacin resistant Pseudomonas aeruginosa clinical isolate selected in vitro after antipseudomonal treatment of intensive care unit patient by broth microdilution method; procedure, shortened: as §1
Pseudomonas aeruginosa [13] = experiment: Antimicrobial activity against beta-lactam resistant Pseudomonas aeruginosa PAOD1 harboring oprD spontaneous mutant and deficient in dacB gene selected in vitro after antipseudomonal treatment of intensive care unit patient by broth microdilution method; procedure, shortened: as §2
Pseudomonas aeruginosa [14] = experiment: Antimicrobial activity against beta-lactam resistant Pseudomonas aeruginosa PAOD3 harboring oprD spontaneous mutant and deficient in dacB gene selected in vitro after antipseudomonal treatment of intensive care unit patient by broth microdilution method; procedure, shortened: as §2
Pseudomonas aeruginosa [15] = experiment: Antimicrobial activity against beta-lactam resistant Pseudomonas aeruginosa PAO1 by broth microdilution method; procedure, shortened: as §2
Pseudomonas aeruginosa [16] = experiment: Antimicrobial activity against multidrug resistant Pseudomonas aeruginosa clinical isolate selected in vitro after antipseudomonal treatment of intensive care unit patient by broth microdilution method; procedure, shortened: as §1
Pseudomonas aeruginosa [17] = experiment: Antimicrobial activity against beta-lactam resistant Pseudomonas aeruginosa PAOD3 harboring oprD spontaneous mutant selected in vitro after antipseudomonal treatment of intensive care unit patient by broth microdilution method; procedure, shortened: as §2
Pseudomonas aeruginosa [18] = experiment: Antimicrobial activity against beta-lactam resistant Pseudomonas aeruginosa PAO1 deficient in ampD and dacB gene selected in vitro after antipseudomonal treatment of intensive care unit patient by broth microdilution method; procedure, shortened: as §2
Pseudomonas aeruginosa [19] = experiment: Antimicrobial activity against pan-beta-lactam resistant Pseudomonas aeruginosa clinical isolate selected in vitro after antipseudomonal treatment of intensive care unit patient by broth microdilution method; procedure, shortened: as §1
Pseudomonas aeruginosa [20] = experiment: Antimicrobial activity against beta-lactam resistant Pseudomonas aeruginosa PAOD1 harboring oprD spontaneous mutant selected in vitro after antipseudomonal treatment of intensive care unit patient by broth microdilution method; procedure, shortened: as §2
Pseudomonas aeruginosa [21] = experiment: Antimicrobial activity against beta-lactam resistant Pseudomonas aeruginosa PA01 deficient in dacB gene by broth microdilution method; procedure, shortened: as §2
Pseudomonas aeruginosa [22] = experiment: Antimicrobial activity against cefipime resistant Pseudomonas aeruginosa overexpressing MexXY-OprM gene by microdilution method
Pseudomonas aeruginosa [23] = experiment: Antimicrobial activity against Pseudomonas aeruginosa AmpC overexpressing clinical isolate selected in vitro after antipseudomonal treatment of intensive care unit patient by broth microdilution method; procedure, shortened: as §1
Pseudomonas aeruginosa [24] = experiment: Antimicrobial activity against beta-lactam resistant Pseudomonas aeruginosa PAOD2 harboring oprD spontaneous mutant and deficient in dacB gene selected in vitro after antipseudomonal treatment of intensive care unit patient by broth microdilution method; procedure, shortened: as §2
Pseudomonas aeruginosa [25] = experiment: Antimicrobial activity against Imipenem resistant Pseudomonas aeruginosa clinical isolate selected in vitro after antipseudomonal treatment of intensive care unit patient by broth microdilution method; procedure, shortened: as §1
Pseudomonas aeruginosa [26] = experiment: Antimicrobial activity against meropenem resistant Pseudomonas aeruginosa clinical isolate selected in vitro after antipseudomonal treatment of intensive care unit patient by broth microdilution method; procedure, shortened: as §1
Pseudomonas aeruginosa [27] = experiment: Antimicrobial activity against extended spectrum beta-lactamase producing Pseudomonas aeruginosa isolates by broth microdilution method
Pseudomonas aeruginosa [28] = experiment: Antimicrobial activity against cefipime resistant Pseudomonas aeruginosa clinical isolate selected in vitro after antipseudomonal treatment of intensive care unit patient by broth microdilution method; procedure, shortened: as §1
Pseudomonas aeruginosa [29] = experiment: Antimicrobial activity against beta-lactam resistant beta-lactam resistant Pseudomonas aeruginosa PAOD3 harboring oprD spontaneous mutant and deficient in ampD gene selected in vitro after antipseudomonal treatment of intensive care unit patient by broth microdilution method; procedure, shortened: as §2
Pseudomonas aeruginosa [30] = experiment: Antimicrobial activity against beta-lactam resistant Pseudomonas aeruginosa PAOD1 harboring oprD spontaneous mutant and deficient in ampD gene selected in vitro after antipseudomonal treatment of intensive care unit patient by broth microdilution method; procedure, shortened: as §2
Pseudomonas aeruginosa [31] = experiment: Antimicrobial activity against Pseudomonas aeruginosa clinical isolate assessed as resistant isolates selected in vitro after antipseudomonal treatment of intensive care unit patient by CLSI method

Cn1c(N)c(NC(=O)NCCN)c[n+]1CC1=C(C(=O)O)N2C(=O)[C@@H](NC(=O)/C(=N\OC(C)(C)C(=O)[O-])c3nsc(N)n3)[C@H]2SC1 [CEFTOLOZANE]
Ratio (Pseudomonas aeruginosa [1]): -0.5
MIC50 (Pseudomonas aeruginosa [2]): 0.5 µg/mL (≈ 0.75 µM)
MIC80 (Pseudomonas aeruginosa [2]): 0.53 µg/mL (≈ 0.795 µM)
MIC90 (Pseudomonas aeruginosa [2]): 2 µg/mL (≈ 3 µM)
MIC (Pseudomonas aeruginosa [3]): 0.5 µg/mL (≈ 0.75 µM)
MIC (Pseudomonas aeruginosa [4]): 1 µg/mL (≈ 1.5 µM)
GM MIC (Pseudomonas aeruginosa [5]): 0.94 µg/mL
MIC50 (Pseudomonas aeruginosa [5]): 1 µg/mL (≈ 1.5 µM)
MIC90 (Pseudomonas aeruginosa [5]): 4 µg/mL (≈ 6 µM)
MIC (Pseudomonas aeruginosa [6]): 1 µg/mL (≈ 1.5 µM)
Ratio (Pseudomonas aeruginosa [7]): 0.25
MIC (Pseudomonas aeruginosa [8]): 0.5 µg/mL (≈ 0.75 µM)
GM MIC (Pseudomonas aeruginosa [9]): 1.59 µg/mL
MIC50 (Pseudomonas aeruginosa [9]): 1 µg/mL
MIC90 (Pseudomonas aeruginosa [9]): 4 µg/mL
MIC (Pseudomonas aeruginosa [10]): 0.5 µg/mL (≈ 0.75 µM)
MIC (Pseudomonas aeruginosa [11]): 1 µg/mL (≈ 1.5 µM)
MIC (Pseudomonas aeruginosa [12]): 0.88 µg/mL (≈ 1.32 µM)
MIC50 (Pseudomonas aeruginosa [12]): 1 µg/mL (≈ 1.5 µM)
MIC90 (Pseudomonas aeruginosa [12]): 4 µg/mL (≈ 6 µM)
MIC (Pseudomonas aeruginosa [13]): 0.5 µg/mL (≈ 0.75 µM)
MIC (Pseudomonas aeruginosa [14]): 0.5 µg/mL (≈ 0.75 µM)
MIC (Pseudomonas aeruginosa [15]): 0.5 µg/mL (≈ 0.75 µM)
MIC (Pseudomonas aeruginosa [16]): 1.83 µg/mL (≈ 2.74 µM)
MIC (Pseudomonas aeruginosa [17]): 0.5 µg/mL (≈ 0.75 µM)
MIC (Pseudomonas aeruginosa [18]): 2 µg/mL (≈ 3 µM)
MIC (Pseudomonas aeruginosa [19]): 2.53 µg/mL (≈ 3.79 µM)
MIC (Pseudomonas aeruginosa [20]): 0.5 µg/mL (≈ 0.75 µM)
MIC (Pseudomonas aeruginosa [21]): 1 µg/mL (≈ 1.5 µM)
MIC (Pseudomonas aeruginosa [22]): 1 µg/mL (≈ 1.5 µM)
MIC (Pseudomonas aeruginosa [23]): 0.71 µg/mL (≈ 1.06 µM)
MIC50 (Pseudomonas aeruginosa [23]): 1 µg/mL (≈ 1.5 µM)
MIC90 (Pseudomonas aeruginosa [23]): 4 µg/mL (≈ 6 µM)
MIC (Pseudomonas aeruginosa [24]): 0.5 µg/mL (≈ 0.75 µM)
GM MIC (Pseudomonas aeruginosa [25]): 0.84 µg/mL
MIC50 (Pseudomonas aeruginosa [25]): 0.5 µg/mL (≈ 0.75 µM)
MIC90 (Pseudomonas aeruginosa [25]): 4 µg/mL (≈ 6 µM)
GM MIC (Pseudomonas aeruginosa [26]): 0.86 µg/mL
MIC50 (Pseudomonas aeruginosa [26]): 0.5 µg/mL (≈ 0.75 µM)
MIC90 (Pseudomonas aeruginosa [26]): 4 µg/mL (≈ 6 µM)
MIC (Pseudomonas aeruginosa [27]): > 8 µg/mL
GM MIC (Pseudomonas aeruginosa [28]): 0.91 µg/mL
MIC50 (Pseudomonas aeruginosa [28]): 1 µg/mL (≈ 1.5 µM)
MIC90 (Pseudomonas aeruginosa [28]): 4 µg/mL (≈ 6 µM)
MIC (Pseudomonas aeruginosa [29]): 0.5 µg/mL (≈ 0.75 µM)
MIC (Pseudomonas aeruginosa [30]): 0.5 µg/mL (≈ 0.75 µM)

C[C@@H](O)[C@H]1C(=O)N2C(C(=O)O)=C(SCCNC=N)C[C@H]12 [IMIPENEM ANHYDROUS]
MIC (Pseudomonas aeruginosa [3]): 16 µg/mL (≈ 53.4 µM)
MIC (Pseudomonas aeruginosa [4]): 2 µg/mL (≈ 6.68 µM)
MIC (Pseudomonas aeruginosa [8]): 8 µg/mL (≈ 26.7 µM)
MIC (Pseudomonas aeruginosa [10]): 2 µg/mL (≈ 6.68 µM)
MIC (Pseudomonas aeruginosa [11]): 1 µg/mL (≈ 3.34 µM)
MIC (Pseudomonas aeruginosa [13]): 16 µg/mL (≈ 53.4 µM)
MIC (Pseudomonas aeruginosa [14]): 16 µg/mL (≈ 53.4 µM)
MIC (Pseudomonas aeruginosa [15]): 2 µg/mL (≈ 6.68 µM)
MIC (Pseudomonas aeruginosa [17]): 16 µg/mL (≈ 53.4 µM)
MIC (Pseudomonas aeruginosa [18]): 2 µg/mL (≈ 6.68 µM)
MIC (Pseudomonas aeruginosa [20]): 16 µg/mL (≈ 53.4 µM)
MIC (Pseudomonas aeruginosa [21]): 2 µg/mL (≈ 6.68 µM)
MIC (Pseudomonas aeruginosa [24]): 16 µg/mL (≈ 53.4 µM)
Activity (Pseudomonas aeruginosa [31]): 57%
MIC (Pseudomonas aeruginosa [29]): 16 µg/mL (≈ 53.4 µM)
MIC (Pseudomonas aeruginosa [30]): 16 µg/mL (≈ 53.4 µM)

C[C@@H](O)[C@H]1C(=O)N2C(C(=O)O)=C(S[C@@H]3CN[C@H](C(=O)N(C)C)C3)[C@H](C)[C@H]12 [MEROPENEM]
MIC (Pseudomonas aeruginosa [3]): 8 µg/mL (≈ 20.9 µM)
MIC (Pseudomonas aeruginosa [4]): 2 µg/mL (≈ 5.22 µM)
MIC (Pseudomonas aeruginosa [8]): 2 µg/mL (≈ 5.22 µM)
MIC (Pseudomonas aeruginosa [10]): 2 µg/mL (≈ 5.22 µM)
MIC (Pseudomonas aeruginosa [11]): 1 µg/mL (≈ 2.61 µM)
MIC (Pseudomonas aeruginosa [13]): 4 µg/mL (≈ 10.4 µM)
MIC (Pseudomonas aeruginosa [14]): 4 µg/mL (≈ 10.4 µM)
MIC (Pseudomonas aeruginosa [15]): 0.5 µg/mL (≈ 1.3 µM)
MIC (Pseudomonas aeruginosa [17]): 2 µg/mL (≈ 5.22 µM)
MIC (Pseudomonas aeruginosa [18]): 2 µg/mL (≈ 5.22 µM)
MIC (Pseudomonas aeruginosa [20]): 1 µg/mL (≈ 2.61 µM)
MIC (Pseudomonas aeruginosa [21]): 0.5 µg/mL (≈ 1.3 µM)
MIC (Pseudomonas aeruginosa [24]): 4 µg/mL (≈ 10.4 µM)
Activity (Pseudomonas aeruginosa [31]): 52%
MIC (Pseudomonas aeruginosa [29]): 8 µg/mL (≈ 20.9 µM)
MIC (Pseudomonas aeruginosa [30]): 8 µg/mL (≈ 20.9 µM)

CCN1CCN(C(=O)N[C@@H](C(=O)N[C@@H]2C(=O)N3[C@@H]2SC(C)(C)[C@@H]3C(=O)O)c2ccccc2)C(=O)C1=O [PIPERACILLIN]
MIC (Pseudomonas aeruginosa [3]): 32 µg/mL (≈ 61.8 µM)
MIC (Pseudomonas aeruginosa [4]): 128 µg/mL (≈ 247 µM)
MIC (Pseudomonas aeruginosa [8]): 4 µg/mL (≈ 7.73 µM)
MIC (Pseudomonas aeruginosa [10]): 16 µg/mL (≈ 30.9 µM)
MIC (Pseudomonas aeruginosa [11]): 64 µg/mL (≈ 124 µM)
MIC (Pseudomonas aeruginosa [13]): 64 µg/mL (≈ 124 µM)
MIC (Pseudomonas aeruginosa [14]): 64 µg/mL (≈ 124 µM)
MIC (Pseudomonas aeruginosa [15]): 4 µg/mL (≈ 7.73 µM)
MIC (Pseudomonas aeruginosa [17]): 4 µg/mL (≈ 7.73 µM)
MIC (Pseudomonas aeruginosa [18]): 64 µg/mL (≈ 124 µM)
MIC (Pseudomonas aeruginosa [20]): > 256 µg/mL
MIC (Pseudomonas aeruginosa [21]): 64 µg/mL (≈ 124 µM)
MIC (Pseudomonas aeruginosa [24]): 64 µg/mL (≈ 124 µM)
MIC (Pseudomonas aeruginosa [29]): 64 µg/mL (≈ 124 µM)
MIC (Pseudomonas aeruginosa [30]): 4 µg/mL (≈ 7.73 µM)

— ChEMBL document CHEMBL1240405, “Activity of a new cephalosporin, CXA-101 (FR264205), against beta-lactam-resistant Pseudomonas aeruginosa mutants selected in vitro and after antipseudomonal treatment of intensive care unit patients” (2010)
